≈ marks a conversion by molar mass, not a printed value. Calls of active or inactive are those of the source. No cut-off for these calls is given here.
What was measured:
[1] = Dissociation constant of the compound; type: physicochemical
Outline: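 Spectroscopic pKa in 0.01 M phosphate buffers without cosolvent, below 10⁻⁴ M. Only pH values giving >60% ionization were used. The analytical wavelength was the longest λmax at pH 12 (260–370 nm). The value is the average of triplicate determinations.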

[2] = test system: Actinomyces viscosus; assay: Compound was tested against Actinomyces viscosus; type: functional
[3] = Partition coefficient (logD); type: physicochemical; conditions: octanol/water
Outline: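 logD calculated at pH 7.2 as log D = log P + log[1/(1 + 10^(pH−pKa))], using the calculated log P and spectroscopic pKa.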

[4] = Partition coefficient (logP); type: physicochemical; conditions: octanol/water
Outline: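 log P calculated, not measured: 3.27 for salicylanilide plus π of the 4'-substituent plus π of R' (phenolic hydrophobicity substituent constants).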

[5] = test system: Actinomyces viscosus; assay: Minimum inhibitory concentration against Actinomyces viscosus; type: functional
Outline: (§1)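 Tube dilution in trypticase soy broth, threefold dilutions from 1000 to 0.1 μg/mL. Stocks were 1 mg/100 μL in EtOH or Me₂SO. The inoculum was 50 μL of 10⁸ cfu/mL log-phase A. viscosus M100-2000, incubated aerobically at 37 °C. MIC was read visually at 24 h.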

[6] = test system: Streptococcus mutans; assay: Maximum percentage inhibition against Streptococcus mutans at a concentration of 0.2% w/v; type: functional
Outline: (§2)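 Bovine enamel slabs (4 × 8 mm) were autoclaved in PBS pH 7.5, coated with human saliva (1 h, 37 °C), dipped in drug solution at the stated w/v for 2 min, then rinsed. They were incubated 24 h at 37 °C in 1% sucrose-supplemented medium inoculated with the plaque-forming organism. Tooth-adherent, glass-adherent and nonadherent fractions were read by OD540. Water-dipped slabs served as controls. Run in triplicate.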

[7] = test system: Actinomyces viscosus; assay: Compound was tested for it's inhibitory activity against Actinomyces viscosus M100-2000; type: functional, organism-based
[8] = test system: Actinomyces viscosus; assay: Maximum percentage inhibition against Actinomyces viscosus M-100-2000 at a concentration of 0.2% w/v
[9] = test system: Streptococcus mutans; assay: The compound was tested for it's inhibitory activity against Streptococcus mutans; type: functional, organism-based
[10] = test system: Actinomyces viscosus; assay: Minimum inhibitory concentration against Actinomyces viscosus M100-2000; NE is Not Effective; type: functional, organism-based; outline: as §1
[11] = test system: Actinomyces viscosus; assay: Maximum percentage inhibition against Actinomyces viscosus 6715-13WT at a concentration of 0.1% w/v; type: functional; conditions: in the assay text read “M-100-2000” for “6715-13WT”; outline: as §2
[12] = test system: Streptococcus mutans; assay: Maximum percentage inhibition against Streptococcus mutans at a concentration of 0.1% w/v; type: functional; outline: as §2

| Structure (SMILES) | pKa [1] | Log 1/MIC [2] | logD [3] | logP [4] | MIC [5] | further results |
| --- | --- | --- | --- | --- | --- | --- |
| CCCCCCS(=O)(=O)c1ccc(O)c(C(=O)Nc2ccc(C(F)(F)F)cc2)c1 | 6.2 | 4.94 | 4.18 | 5.22 | 5 µg/mL (≈ 11.6 µM) |  |
| CCCCS(=O)(=O)c1ccc(O)c(C(=O)Nc2ccc(Br)cc2)c1 | 5.2 | 4.31 | 2.48 | 4.12 | 20 µg/mL (≈ 48.5 µM) |  |
| CS(=O)(=O)c1ccc(O)c(C(=O)Nc2ccc(C(F)(F)F)cc2)c1 | 6.2 | 2.56 | 1.48 | 2.52 | 1000 µg/mL (≈ 2780 µM) |  |
| O=C(Nc1ccc(Br)cc1)c1cc(Br)cc(Br)c1O [TRIBROMSALAN] |  |  |  |  | 0.5 µg/mL (≈ 1.11 µM) | inhibition at 0.2 % strength [6]: 46%; IC50 [7]: 880 µM; inhibition at 0.2 % strength [8]: 53%; IC50 [9]: 1200 µM |
| CCCCCCCCCCCCCCS(=O)(=O)c1ccc(O)c(C(=O)Nc2ccc(C(F)(F)F)cc2)c1 |  |  |  |  |  | MIC [10]: inactive |
| CCCCCCS(=O)(=O)c1ccc(O)c(C(=O)Nc2ccc(Br)cc2)c1 | 5.2 | 4.94 | 3.2 | 5.2 | 5 µg/mL (≈ 11.4 µM) |  |
| CCCCCCCCCCCCCCS(=O)(=O)c1ccc(O)c(C(=O)Nc2cccc(C(F)(F)F)c2)c1 |  |  |  |  |  | MIC [10]: inactive |
| CCCCS(=O)(=O)c1ccc(O)c(C(=O)Nc2ccc(C(F)(F)F)cc2)c1 | 6.2 | 4.31 | 3.1 | 4.14 | 20 µg/mL (≈ 49.8 µM) |  |
| CS(=O)(=O)c1ccc(O)c(C(=O)Nc2ccccc2)c1 |  |  |  |  | ≥ 1000 µg/mL |  |
| CCCCCCCCS(=O)(=O)c1ccc(O)c(C(=O)Nc2ccc(C(F)(F)F)cc2)c1 | 6.2 | 5.96 | 5.26 | 6.3 | 0.5 µg/mL (≈ 1.09 µM) |  |
| CS(=O)(=O)c1ccc(O)c(C(=O)Nc2ccc(Br)cc2)c1 |  |  |  |  | ≥ 1000 µg/mL |  |
| CCCCCCCCCCS(=O)(=O)c1ccc(O)c(C(=O)Nc2cccc(C(F)(F)F)c2)c1 |  |  |  |  | 0.5 µg/mL (≈ 1.03 µM) | IC50 [7]: 680 µM; inhibition at 0.1 % strength [11]: 83%; IC50 [9]: 2300 µM; inhibition at 0.1 % strength [12]: 47% |

Now from value to molecule, other results behind:

| pKa [1] | Log 1/MIC [2] | logD [3] | logP [4] | MIC [5] | Structure (SMILES) | further results |
| --- | --- | --- | --- | --- | --- | --- |
|  |  |  |  | 1 µg/mL (≈ 2.12 µM) | CCCCCCCCCCCCS(=O)(=O)c1ccc(O)c(C(=O)Nc2ccc(C#N)cc2)c1 |  |
|  |  |  |  | 1000 µg/mL (≈ 2100 µM) | CCCCCCCCCCCCS(=O)(=O)c1ccc(O)c(C(=O)Nc2ccc(OC)cc2)c1 |  |
| 5.2 | 6.02 | 6.49 | 8.44 | 0.5 µg/mL (≈ 0.953 µM) | CCCCCCCCCCCCS(=O)(=O)c1ccc(O)c(C(=O)Nc2ccc(Br)cc2)c1 |  |
| 6.2 | 6.69 | 6.34 | 7.38 | 0.1 µg/mL (≈ 0.206 µM) | CCCCCCCCCCS(=O)(=O)c1ccc(O)c(C(=O)Nc2ccc(C(F)(F)F)cc2)c1 | inhibition at 0.2 % strength [6]: 76%; IC50 [7]: 90 µM; inhibition at 0.2 % strength [8]: 95%; IC50 [9]: 1900 µM |
|  |  |  |  | 0.5 µg/mL (≈ 0.964 µM) | CCCCCCCCCCCCCCS(=O)(=O)c1ccc(O)c(C(=O)Nc2ccc([N+](=O)[O-])cc2)c1 |  |
|  |  |  |  | 1 µg/mL (≈ 2.3 µM) | CCCCCCCCS(=O)(=O)c1ccc(O)c(C(=O)Nc2ccc([N+](=O)[O-])cc2)c1 |  |
| 5.2 | 6 | 5.36 | 7.36 | 0.5 µg/mL (≈ 1.01 µM) | CCCCCCCCCCS(=O)(=O)c1ccc(O)c(C(=O)Nc2ccc(Br)cc2)c1 |  |
|  |  |  |  | 0.5 µg/mL (≈ 1.02 µM) | CCCCCCCCCCCCS(=O)(=O)c1ccc(O)c(C(=O)Nc2ccc([N+](=O)[O-])cc2)c1 |  |
|  |  |  |  | 0.5 µg/mL (≈ 1.08 µM) | CCCCCCCCCCS(=O)(=O)c1ccc(O)c(C(=O)Nc2ccc([N+](=O)[O-])cc2)c1 | inhibition at 0.2 % strength [6]: 80%; IC50 [7]: 230 µM; inhibition at 0.2 % strength [8]: 93%; IC50 [9]: 190 µM |
|  |  |  |  | 0.1 µg/mL (≈ 0.195 µM) | CCCCCCCCCCCCS(=O)(=O)c1ccc(O)c(C(=O)Nc2cccc(C(F)(F)F)c2)c1 |  |
| 6.2 | 7.01 | 7.42 | 8.46 | 0.05 µg/mL (≈ 0.0973 µM) | CCCCCCCCCCCCS(=O)(=O)c1ccc(O)c(C(=O)Nc2ccc(C(F)(F)F)cc2)c1 |  |

From ChEMBL document CHEMBL1123206, “5-(Alkylsulfonyl)salicylanilides as potential dental antiplaque agents” (J Med Chem, 1986)
